{
  "source": "paper PMC3856692",
  "about": "(Biochemistry, 2013)",
  "key": {"CHIP [1]": {"molecular_target": "T1, CHIP (Homo sapiens, UniProt Q9UNE7)", "T1 sequence (Q9UNE7 1-303)": "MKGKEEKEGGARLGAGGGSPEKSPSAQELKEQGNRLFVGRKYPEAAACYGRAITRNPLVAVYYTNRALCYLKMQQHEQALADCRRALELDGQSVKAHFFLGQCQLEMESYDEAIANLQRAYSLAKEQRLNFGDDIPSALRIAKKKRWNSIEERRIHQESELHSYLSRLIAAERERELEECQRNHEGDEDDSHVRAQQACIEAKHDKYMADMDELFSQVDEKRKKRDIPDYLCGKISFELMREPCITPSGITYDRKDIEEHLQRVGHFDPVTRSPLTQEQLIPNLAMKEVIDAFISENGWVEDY", "experiment": "Biolayer interferometry", "type": "binding", "settings": "for Binding to CHIP (in words): BLI, Figure 1d / Figure 5"}, "CHIP [2]": {"test_system": "CHIP", "experiment": "1D 15N NMR relaxation of Hsc70 with or without CHIP", "design": "species or system Human", "settings": "15N relaxation", "how_it_was_run": "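15N-labelled full-length Hsc70 with uncleaved N-terminal His tag, 67 µM in 50 mM K2PO4, 200 µM NRLLLTG, 1 mM ADP, 5 mM MgCl2, 10 mM KCl, 0.02% NaN3, pH 7.2, 25 °C, with or without CHIP, at 800 MHz. 1D 15N R1 (10 h) and R2 (4.5 h) experiments were run, plus CSA/dipolar cross-correlated relaxation (T 10.2 ms). The 9.6–8.6 and 8.6–7.8 ppm regions were integrated and fitted single-exponentially, with jackknife errors.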"}, "CHIP [3]": {"test_system": "CHIP", "experiment": "1H-15N TROSY NMR of 15N-labeled Hsc70 with CHIP", "type": "binding, Human", "settings": "for Change of C-terminal resonances on CHIP binding (in words): residues 639-646 (GPTIEEVD)", "how_it_was_run": "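800 MHz TROSY of 15N full-length Hsc70 (uncleaved His tag) in 50 mM K2PO4, 110 µM NRLLLTG, 1 mM ADP, 5 mM MgCl2, 10 mM KCl, 0.02% NaN3, pH 7.2. Spectra: Hsc70 alone at 100 µM (12 h); Hsc70:CHIP 57:21 µM and 40:30 µM (52 h each); 67 µM 1:1 with CHIP; 60 µM 1:1:1 with UbcH5. Tail assigned from 250 µM triple-labelled Hsc70(391–646) 3D spectra at 30 °C.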"}, "[4]": {"experiment": "15N relaxation measurements, oligomeric state", "type": "physicochemical", "settings": "15N relaxation experiments"}, "CHIP [5]": {"molecular_target": "T1, CHIP", "experiment": "Fluorescence polarization", "type": "binding", "settings": "FP, 20 nM tracer, Figure 2"}, "[6]": {"molecular_target": "T2, CHIP (C-terminus of Hsc70 Interacting Protein), full-length human (human, UniProt Q9UNE7 1-303)", "T2 sequence (looked up)": "T1 sequence (Q9UNE7 1-303)", "experiment": "fluorescence polarisation"}},
  "note": "“Also recorded” adds a separate entry of the source. Primed or numbered codes have the meaning given here. No end group written: not given here. 5FAM′ = 5-carboxyfluorescein",
  "data": [
    {"molecule": "Hsc70ΔEEVD: Hsc70 mutant lacking the EEVD sequence", "values": [
      {"measurement": "Binding to CHIP (in words)", "setting": "CHIP [1]", "value": "Neither the Hsc70ΔSBD, nor the Hsc70ΔEEVD mutant displayed any ability to bind CHIP; also recorded: cannot bind CHIP"}
    ]},
    {"molecule": "wtHsc70: Human full-length Hsc70 (HspA8; 1–646)", "values": [
      {"measurement": "Hsc70-CHIP binding stoichiometry", "setting": "CHIP [1]; Hsc70 per CHIP", "value": "two molecules of Hsc70"},
      {"measurement": "Kd", "setting": "CHIP [1]; abstract, binding of Hsc70 to CHIP", "value": "~60", "unit": "nM"},
      {"measurement": "Slower dissociation than C-terminal peptide", "setting": "CHIP [1]; koff, wtHsc70 vs C-terminal peptide", "value": "~ 5 fold"},
      {"measurement": "Apparent molecular weight of the Hsc70-CHIP complex", "setting": "CHIP [1]; two molecules of Hsc70 and CHIP homodimer", "value": 210, "unit": "kDa"},
      {"measurement": "Increase in binding free energy relative to isolated C-terminal peptide", "setting": "CHIP [1]; wtHsc70 vs C-terminal peptide", "value": 1.08, "unit": "kcal/M"},
      {"measurement": "Extra binding free energy beyond EEVD", "setting": "CHIP [1]; wtHsc70 vs isolated peptide", "value": 1.08, "unit": "kcal/mol"},
      {"measurement": "Rotational correlation time of structured area with vs without CHIP (in words)", "setting": "CHIP [2]", "value": "not increased upon binding to CHIP"},
      {"measurement": "Change of TROSY spectrum on addition of UbcH5c or excess CHIP (in words)", "setting": "CHIP [3]; 1:1:1 15N Hsc70, CHIP and UbcH5c, 60 µM, or excess CHIP (data not shown)", "value": "does not further change the spectrum"},
      {"measurement": "Change of TROSY spectrum on CHIP binding (in words)", "setting": "CHIP [3]; 800 MHz, ADP and NRLLLTG bound state, pH 7.2, 25°C, 1:1 wtHsc70:CHIP", "value": "barely distinguishable from that of wtHsc70 alone"},
      {"measurement": "Change of resonances of residues 616–636 on CHIP binding (in words)", "setting": "CHIP [3]; assigned upstream residues 616–636 of unstructured tail", "value": "remained visible and relatively unaffected by the presence of CHIP"},
      {"measurement": "Change of C-terminal resonances on CHIP binding (in words)", "setting": "CHIP [3]", "value": "progressively disappear upon complex formation; also recorded: disappear from the wtHsc70 NMR spectrum"},
      {"measurement": "Change of C-terminal resonances on CHIP binding (in words)", "setting": "CHIP [3]; listed as Hsc70", "value": "disappear from the NMR spectrum"},
      {"measurement": "Oligomeric state (in words)", "setting": "[4]", "value": "monomeric at 100 µM"}
    ]},
    {"molecule": "NBD: nucleotide-binding domain, Hsc70 residues 1–383", "values": [
      {"measurement": "Binding to CHIP (in words)", "setting": "CHIP [1]; listed as Hsc70ΔSBD", "value": "Neither the Hsc70ΔSBD, nor the Hsc70ΔEEVD mutant displayed any ability to bind CHIP; also recorded: cannot bind CHIP"}
    ]},
    {"molecule": "5FAM-MEEVD", "values": [
      {"measurement": "Binding / affinity of fluorescent probes for CHIP (in words)", "setting": "CHIP [5]", "value": "nearly identical affinity to the longer peptide"},
      {"measurement": "Binding / affinity of fluorescent probes for CHIP (in words)", "setting": "CHIP [5]; listed as MEEVD", "value": "binds with affinity equal to that of the longer probe"}
    ]},
    {"molecule": "SBD: substrate-binding domain, Hsc70 residues 391–646", "values": [
      {"measurement": "Oligomeric state (in words)", "setting": "[4]", "value": "dimeric"}
    ]},
    {"molecule": "5FAM-DVEEM", "values": [
      {"measurement": "Binding / affinity of fluorescent probes for CHIP (in words)", "setting": "CHIP [5]", "value": "no affinity for CHIP"},
      {"measurement": "Binding / affinity of fluorescent probes for CHIP (in words)", "setting": "CHIP [5]; listed as DVEEM", "value": "had no affinity for CHIP"}
    ]},
    {"molecule": "{5FAM′}-MEEVD", "note": "[5FAM-MEEVD]", "values": [
      {"measurement": "Kd", "setting": "[6]", "value": "1500 ± 76", "unit": "nM"}
    ]},
    {"molecule": "{5FAM′}-DDTSRMEEVD", "note": "[5FAM-DDTSRMEEVD (Hsp90α-derived C-terminus, residues 723-732)]", "values": [
      {"measurement": "binding result", "setting": "[6]", "value": "binds"}
    ]}
  ]
}
